Laboratory results from ChEMBL document CHEMBL1138529, “Efficacy, pharmacokinetics, and metabolism of tetrahydroquinoline inhibitors of Plasmodium falciparum protein farnesyltransferase” (Antimicrob Agents Chemother, 2007).
Calls of active or inactive are those of the source.

Key:
[1] = molecular target: Type-1 angiotensin II receptor (Homo sapiens) (UniProt P30556); test: Inhibition of angiotensin AT1 receptor at 10 uM
How it was run: (§1)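 Radioligand displacement at a contract lab across a panel of 50 receptors, ion channels and transporters, single test concentration 10 μM; loss of specific ligand binding reported as percent, with >50% decrease counted as significant.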

[2] = molecular target: Galanin receptor type 2 (Homo sapiens) (UniProt O43603); test: Inhibition of Galanin receptor type 2 at 10 uM
Galanin receptor type 2 (Homo sapiens), sequence (O43603 whole entry): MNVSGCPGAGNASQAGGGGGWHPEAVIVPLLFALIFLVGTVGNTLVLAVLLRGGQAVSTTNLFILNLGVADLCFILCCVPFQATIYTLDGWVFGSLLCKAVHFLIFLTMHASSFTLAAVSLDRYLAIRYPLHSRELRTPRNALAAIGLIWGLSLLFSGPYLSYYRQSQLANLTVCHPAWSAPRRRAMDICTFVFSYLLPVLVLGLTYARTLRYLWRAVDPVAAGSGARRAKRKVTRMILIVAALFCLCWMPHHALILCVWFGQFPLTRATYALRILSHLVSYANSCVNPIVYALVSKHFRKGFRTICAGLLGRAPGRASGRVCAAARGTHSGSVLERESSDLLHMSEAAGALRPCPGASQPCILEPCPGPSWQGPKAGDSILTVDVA
How it was run: (§2)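 Radioligand displacement screen by a contractor across 50 receptors, ion channels and transporters, test compound at 10 μM; decrease in specific ligand binding expressed as percentage, with >50% decrease taken as significant.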

[3] = Elimination half life in Sprague-Dawley rat at 50 mg/kg, po; format: ADME, organism-based; parameters: dose 50 mg/kg, route oral; conditions: in vivo, read-out: beta t1/2
How it was run: (§3)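 50 mg/kg by oral gavage in 3% EtOH-7% Tween 80-90% normal saline to groups of three females (BALB/c mice, 8–10 weeks, tail bleed; Sprague-Dawley rats, 10–12 weeks, saphenous vein). Plasma extracted with acetonitrile/internal standard, LC/MS; means of three animals. Oral elimination half-life depends on absorption rate as well as elimination.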

[4] = Elimination half life in BALB/c mouse at 50 mg/kg, po; format: ADME, organism-based; parameters: dose 50 mg/kg, route oral; conditions: in vivo, read-out: beta t1/2; how it was run: as §3
[5] = Elimination half life in Sprague-Dawley rat at 2 mg/kg, iv; format: ADME, organism-based; parameters: dose 2 mg/kg, route intravenous; conditions: in vivo, read-out: beta t1/2
How it was run: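 Three female Sprague-Dawley rats per group (10–12 weeks), jugular-vein catheterized; 2 mg/kg in 3% EtOH-7% Tween 80-90% normal saline given through the catheter. Plasma drawn from the catheter at set times, acetonitrile extraction with internal standard, LC/MS quantification.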

[6] = molecular target: 5-hydroxytryptamine receptor 2A (Homo sapiens) (UniProt P28223); test: Inhibition of 5HT2A receptor at 10 uM; how it was run: as §2
5-hydroxytryptamine receptor 2A (Homo sapiens), sequence (P28223 whole entry): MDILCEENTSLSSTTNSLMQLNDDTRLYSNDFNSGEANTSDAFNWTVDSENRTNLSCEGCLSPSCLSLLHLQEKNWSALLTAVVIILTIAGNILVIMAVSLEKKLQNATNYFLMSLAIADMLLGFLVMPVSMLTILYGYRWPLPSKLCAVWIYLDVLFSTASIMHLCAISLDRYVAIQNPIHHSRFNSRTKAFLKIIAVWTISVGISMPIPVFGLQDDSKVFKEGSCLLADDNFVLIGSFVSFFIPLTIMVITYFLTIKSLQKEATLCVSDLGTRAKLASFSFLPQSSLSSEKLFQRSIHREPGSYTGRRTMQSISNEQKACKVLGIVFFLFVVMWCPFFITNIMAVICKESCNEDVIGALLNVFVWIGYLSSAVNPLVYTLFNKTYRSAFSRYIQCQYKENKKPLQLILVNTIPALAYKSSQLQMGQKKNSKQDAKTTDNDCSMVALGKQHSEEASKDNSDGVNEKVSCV

Plasmodium berghei = test: Antiplasmodial activity as reduced parasitaemia against Plasmodium berghei NK65 infected Sprague-Dawley rat at 50 mg/kg every 8 hrs peroral dose for 3 days
[7] = molecular target: Histamine H1 receptor (Homo sapiens) (UniProt P35367); test: Inhibition of histamine H1 receptor at 10 uM; how it was run: as §1
Histamine H1 receptor (Homo sapiens), sequence (P35367 whole entry): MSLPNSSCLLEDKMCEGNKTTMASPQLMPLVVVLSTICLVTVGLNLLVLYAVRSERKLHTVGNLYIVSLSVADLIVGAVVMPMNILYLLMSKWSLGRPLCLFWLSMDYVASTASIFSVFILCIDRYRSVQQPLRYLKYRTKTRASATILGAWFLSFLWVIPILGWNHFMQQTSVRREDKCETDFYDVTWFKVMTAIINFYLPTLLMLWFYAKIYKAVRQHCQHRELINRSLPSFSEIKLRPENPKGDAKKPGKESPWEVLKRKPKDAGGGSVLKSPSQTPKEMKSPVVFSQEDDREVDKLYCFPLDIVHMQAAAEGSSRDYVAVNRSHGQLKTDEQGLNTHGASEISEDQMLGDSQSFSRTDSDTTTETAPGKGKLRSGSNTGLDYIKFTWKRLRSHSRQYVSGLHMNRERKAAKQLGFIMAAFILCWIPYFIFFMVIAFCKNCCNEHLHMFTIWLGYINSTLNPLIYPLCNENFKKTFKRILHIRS

Rattus norvegicus [8] = test: Toxicity in Plasmodium berghei NK65 infected Sprague-Dawley rat assessed as effect on glucose levels at 50 mg/kg, perorally administered every 12 hrs for 3 days; format: organism-based; parameters: dose 50 mg/kg, route oral; conditions: in vivo, po, in the assay text read “every 8 hrs” for “every 12 hrs”
How it was run: (§4)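 Female Sprague-Dawley rats, 10-12 weeks, n = 3 per schedule. Dosed 50 mg/kg by oral gavage every 8 h or every 12 h for 72 h. At the end of dosing, blood was sent to a clinical laboratory for complete blood counts, white cell differentials, electrolytes, glucose, renal function, liver enzymes and cholesterol.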

Plasmodium falciparum = test: Antiplasmodial activity against Plasmodium falciparum by [3H]hypoxanthine uptake; format: functional; conditions: read-out: ED50 (the source's name)
How it was run: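 Asynchronous P. falciparum (3D7 or K1) in RPMI 1640 with 20% heat-inactivated human A+ plasma, 0.5% parasitemia and 0.5% hematocrit; compound serially diluted, top final 5 μM, 48 h at 37°C under 5% CO2/5% O2/90% N2, then [8-3H]hypoxanthine 0.3 μCi added for 24 h.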

Salmonella typhimurium [9] = test: Genotoxicity in Salmonella enterica serovar Typhimurium TA98 assessed as increase in number of revertants in presence of rat liver S9 fraction by Ames test; format: toxicity, organism-based; conditions: salmonella enterica subsp. enterica serovar typhimurium
How it was run: (§5)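 Liquid-culture Ames assay run by a contractor: S. Typhimurium TA98 and TA100 exposed for 96 h in histidine-free medium, with and without rat liver S9, at 5, 10, 50 and 100 μM (plus higher concentrations); growth read spectrophotometrically by pH-indicator colour change. Parallel bacterial cytotoxicity assay at same concentrations.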

[10] = molecular target: 5-hydroxytryptamine receptor 1B (Homo sapiens) (UniProt P28222); test: Inhibition of 5HT1B receptor at 10 uM; how it was run: as §2
5-hydroxytryptamine receptor 1B (Homo sapiens), sequence (P28222 whole entry): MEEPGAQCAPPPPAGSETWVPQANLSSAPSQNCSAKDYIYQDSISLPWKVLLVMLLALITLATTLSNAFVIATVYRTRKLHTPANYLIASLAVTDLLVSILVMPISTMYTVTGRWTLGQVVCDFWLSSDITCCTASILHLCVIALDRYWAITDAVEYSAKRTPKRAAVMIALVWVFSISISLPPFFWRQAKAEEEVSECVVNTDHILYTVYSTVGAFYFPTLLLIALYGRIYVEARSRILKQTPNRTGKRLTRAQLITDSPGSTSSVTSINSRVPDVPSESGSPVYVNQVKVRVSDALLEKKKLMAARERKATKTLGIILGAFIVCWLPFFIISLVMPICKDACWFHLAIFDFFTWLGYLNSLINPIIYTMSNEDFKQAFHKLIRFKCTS

Mus musculus = test: Toxicity in BALB/c mouse at 50 mg/kg, po; format: organism-based; parameters: dose 50 mg/kg, route oral; conditions: in vivo
[11] = molecular target: Melanocortin receptor 4 (Homo sapiens) (UniProt P32245); test: Inhibition of MC4 receptor at 10 uM; how it was run: as §2
Melanocortin receptor 4 (Homo sapiens), sequence (P32245 whole entry): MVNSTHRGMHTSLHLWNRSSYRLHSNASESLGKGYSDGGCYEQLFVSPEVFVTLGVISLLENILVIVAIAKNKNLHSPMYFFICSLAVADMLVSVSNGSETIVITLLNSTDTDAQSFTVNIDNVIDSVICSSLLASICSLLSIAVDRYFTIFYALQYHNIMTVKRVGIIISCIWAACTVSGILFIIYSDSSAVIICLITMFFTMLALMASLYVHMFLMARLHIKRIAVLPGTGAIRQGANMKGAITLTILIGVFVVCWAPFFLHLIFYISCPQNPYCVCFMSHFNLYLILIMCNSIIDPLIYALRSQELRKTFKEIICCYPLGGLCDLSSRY

[12] = Inhibition of somatostatin receptor at 10 uM
How it was run: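 Radioligand displacement screen at a 10 μM test concentration, run by a contract lab across a panel of 50 receptors, pharmacologically active ion channels and transporters. The read-out is the decrease in specific radiolabeled ligand binding, expressed as a percentage. A decrease above 50% was considered significant.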

[13] = molecular target: Neurotensin receptor type 1 (Homo sapiens) (UniProt P30989); test: Inhibition of NTS1 receptor at 10 uM; how it was run: as §2
Neurotensin receptor type 1 (Homo sapiens), sequence (P30989 whole entry): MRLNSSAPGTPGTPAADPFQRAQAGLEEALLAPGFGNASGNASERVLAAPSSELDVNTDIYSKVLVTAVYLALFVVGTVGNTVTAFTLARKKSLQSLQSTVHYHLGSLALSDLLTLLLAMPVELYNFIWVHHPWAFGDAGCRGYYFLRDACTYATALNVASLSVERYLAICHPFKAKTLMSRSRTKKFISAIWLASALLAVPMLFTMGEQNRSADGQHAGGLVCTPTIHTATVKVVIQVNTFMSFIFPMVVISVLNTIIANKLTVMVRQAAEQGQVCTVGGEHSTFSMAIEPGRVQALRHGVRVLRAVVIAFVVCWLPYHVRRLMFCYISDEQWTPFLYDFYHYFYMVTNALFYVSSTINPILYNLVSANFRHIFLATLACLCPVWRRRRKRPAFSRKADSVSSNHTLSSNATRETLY

Rattus norvegicus [14] = test: Toxicity in Plasmodium berghei NK65 infected Sprague-Dawley rat assessed as effect on liver enzyme levels at 50 mg/kg, perorally administered every 12 hrs for 3 days; format: organism-based; parameters: dose 50 mg/kg, route oral; conditions: in vivo, po, in the assay text read “every 8 hrs” for “every 12 hrs”; how it was run: as §4
Salmonella typhimurium [15] = test: Genotoxicity in Salmonella enterica serovar Typhimurium TA100 assessed as increase in number of revertants in presence of rat liver S9 fraction by Ames test; format: toxicity, organism-based; conditions: salmonella enterica subsp. enterica serovar typhimurium; how it was run: as §5
[16] = molecular target: Delta-type opioid receptor (Homo sapiens) (UniProt P41143); test: Inhibition of delta opioid receptor at 10 uM; how it was run: as §1
Delta-type opioid receptor (Homo sapiens), sequence (P41143 whole entry): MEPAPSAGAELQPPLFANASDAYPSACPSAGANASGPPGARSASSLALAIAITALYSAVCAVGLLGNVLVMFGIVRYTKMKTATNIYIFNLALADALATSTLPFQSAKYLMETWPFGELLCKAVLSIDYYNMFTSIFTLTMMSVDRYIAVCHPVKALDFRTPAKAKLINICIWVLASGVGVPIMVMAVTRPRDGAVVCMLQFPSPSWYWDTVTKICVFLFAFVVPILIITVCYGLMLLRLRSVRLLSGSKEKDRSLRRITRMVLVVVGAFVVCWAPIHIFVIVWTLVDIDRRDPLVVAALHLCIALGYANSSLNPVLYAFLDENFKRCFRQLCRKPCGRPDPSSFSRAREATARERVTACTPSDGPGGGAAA

[17] = molecular target: Vasopressin V1a receptor (Homo sapiens) (UniProt P37288); test: Inhibition of vasopressin V1a receptor at 10 uM; how it was run: as §1
Vasopressin V1a receptor (Homo sapiens), sequence (P37288 whole entry, looked up): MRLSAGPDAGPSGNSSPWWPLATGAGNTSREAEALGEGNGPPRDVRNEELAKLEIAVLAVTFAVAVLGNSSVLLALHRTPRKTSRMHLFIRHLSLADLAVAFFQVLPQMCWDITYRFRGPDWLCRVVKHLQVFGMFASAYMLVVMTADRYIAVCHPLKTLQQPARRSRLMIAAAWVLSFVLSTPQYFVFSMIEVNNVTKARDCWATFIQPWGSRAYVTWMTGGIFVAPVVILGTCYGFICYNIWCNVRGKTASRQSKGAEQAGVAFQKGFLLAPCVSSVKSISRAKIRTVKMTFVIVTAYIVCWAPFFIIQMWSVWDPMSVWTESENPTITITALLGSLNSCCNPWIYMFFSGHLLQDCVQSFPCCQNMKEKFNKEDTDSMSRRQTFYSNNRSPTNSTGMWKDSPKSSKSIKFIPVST

[18] = molecular target: Endothelin-1 receptor (Homo sapiens) (UniProt P25101); test: Inhibition of ETA receptor at 10 uM; how it was run: as §2
Endothelin-1 receptor (Homo sapiens), sequence (P25101 whole entry): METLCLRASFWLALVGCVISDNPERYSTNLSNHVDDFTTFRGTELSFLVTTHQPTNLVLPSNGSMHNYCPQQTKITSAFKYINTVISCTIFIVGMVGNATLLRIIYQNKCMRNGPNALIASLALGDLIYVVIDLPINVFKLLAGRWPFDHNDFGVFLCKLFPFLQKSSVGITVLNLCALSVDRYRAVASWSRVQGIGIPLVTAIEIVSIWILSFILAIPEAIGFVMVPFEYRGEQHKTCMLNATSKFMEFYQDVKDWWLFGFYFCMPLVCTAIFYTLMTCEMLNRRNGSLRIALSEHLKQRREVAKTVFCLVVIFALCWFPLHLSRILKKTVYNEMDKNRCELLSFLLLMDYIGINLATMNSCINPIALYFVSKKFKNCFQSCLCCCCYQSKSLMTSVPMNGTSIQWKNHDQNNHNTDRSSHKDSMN

[19] = molecular target: 5-hydroxytryptamine receptor 1A (Homo sapiens) (UniProt P08908); test: Inhibition of 5HT1A receptor at 10 uM; how it was run: as §2
5-hydroxytryptamine receptor 1A (Homo sapiens), sequence (P08908 whole entry): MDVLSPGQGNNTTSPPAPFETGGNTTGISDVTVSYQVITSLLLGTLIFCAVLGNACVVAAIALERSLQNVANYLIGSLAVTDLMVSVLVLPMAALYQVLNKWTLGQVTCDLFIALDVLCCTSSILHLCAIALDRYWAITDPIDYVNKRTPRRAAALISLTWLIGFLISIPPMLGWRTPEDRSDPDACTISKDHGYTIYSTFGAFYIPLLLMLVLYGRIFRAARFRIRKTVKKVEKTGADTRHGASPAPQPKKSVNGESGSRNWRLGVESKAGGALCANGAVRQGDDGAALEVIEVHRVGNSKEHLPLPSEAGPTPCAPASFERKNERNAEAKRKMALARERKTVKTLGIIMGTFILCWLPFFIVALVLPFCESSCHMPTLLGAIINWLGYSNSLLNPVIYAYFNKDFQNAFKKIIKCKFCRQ

Type-1 angiotensin II receptor (Homo sapiens), sequence (P30556 whole entry): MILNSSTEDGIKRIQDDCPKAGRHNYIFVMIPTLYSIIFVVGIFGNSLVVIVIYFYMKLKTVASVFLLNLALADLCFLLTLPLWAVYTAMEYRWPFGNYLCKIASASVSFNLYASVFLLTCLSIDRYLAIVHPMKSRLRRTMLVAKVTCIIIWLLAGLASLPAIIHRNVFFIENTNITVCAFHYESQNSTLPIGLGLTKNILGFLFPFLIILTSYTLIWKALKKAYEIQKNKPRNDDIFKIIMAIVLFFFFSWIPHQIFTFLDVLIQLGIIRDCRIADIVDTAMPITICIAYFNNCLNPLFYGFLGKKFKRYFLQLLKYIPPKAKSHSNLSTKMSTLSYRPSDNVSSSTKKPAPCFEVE

With `COC(=O)N1CCC(CN(C2Cc3cc(C#N)ccc3N(Cc3cncn3C)C2)S(=O)(=O)c2ccccn2)CC1` (configuration not stated) the inhibition [1] was “inactive”, the inhibition [2] was “inactive” and the half-life [3] was 41 min. For the same compound, the half-life [4] was 18 min, the half-life [5] was 17 min and the inhibition [6] was “inactive”. For the same compound, the Activity (Plasmodium berghei) was “Active”, the inhibition [7] was “inactive” and the Activity (Rattus norvegicus [8]) was “Non-toxic”. For the same compound, the EC50 (Plasmodium falciparum) was 0.018 µM, the Activity (Salmonella typhimurium [9]) was “Non-toxic” and the inhibition [10] was “inactive”. The Activity (Mus musculus) was “Non-toxic”, the inhibition [11] was “inactive” and the inhibition [12] was “inactive”. For the same compound, the inhibition [13] was “inactive”, the Activity (Rattus norvegicus [14]) was “Non-toxic” and the Activity (Salmonella typhimurium [15]) was “Non-toxic”. The inhibition [16] was “inactive”, the inhibition [17] was 81% and the inhibition [18] was “inactive”. For the same compound, the inhibition [19] was “inactive”.
